Reference: ChEMBL document CHEMBL1143913, “Pyrimidinone-peptoid hybrid molecules with distinct effects on molecular chaperone function and cell proliferation” (Bioorg Med Chem, 2008)

Key:
Saccharomyces cerevisiae [1] = test: Inhibition of SV40 T antigen-stimulated Hsp70 ATPase in yeast assessed as ATP hydrolysis relative to control
Summary of the method: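 Yeast Ssa1p was pre-bound to ATP and run as a single-turnover assay with purified SV40 TAg (0.4 µM). Compound (300 µM) or DMSO was added at 60 s, and that time was set to zero. Runs were averaged over multiple experiments, kinetics were fitted, and the value is the fold change in TAg-stimulated ATP hydrolysis versus DMSO.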

HT-29 = test: Antiproliferative activity against human HT29 cells after 96 hrs by MTS assay; type: functional; conditions: HT-29, 96 h
Summary of the method: (§1)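 Cells were kept in exponential growth in DMEM with 10% FBS, 1% penicillin and 1% glutamine, seeded at 4,000 per well and grown 48 h, with a time-zero plate counted. They were then exposed for 72 h to DMSO (1 v/v) or a concentration range in quadruplicate. Cell number was read by MTS/N-methylphenazine methylsulfate absorbance at 490 minus 630 nm. GI50 is relative to DMSO over the 72 h or 96 h period, and values above 50 µM are given as >50.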

SK-BR-3 = test: Antiproliferative activity against human SK-BR3 cells after 96 hrs by MTS assay; type: functional; conditions: SK-BR-3, 96 h; summary of the method: as §1
Saccharomyces cerevisiae [2] = test: Inhibition of yeast Hsp70 ATPase assessed as ATP hydrolysis relative to control
Summary of the method: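 Purified yeast Hsp70 (Ssa1p) was pre-bound to ATP and run as a single-turnover assay, so that only the hydrolysis step is measured. Compound (300 µM) or DMSO was added at 0 s, and that time was set to zero. Results from multiple experiments were averaged, kinetics were fitted, and the value is the fold change in hydrolysis versus DMSO.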

MCF7 = test: Antiproliferative activity against human MCF7 cells after 96 hrs by MTS assay; type: functional; conditions: MCF7, 96 h; summary of the method: as §1
[3] = Binding affinity to Hsp70
[4] = Binding affinity to Hsp90

Structure (SMILES)	Fold change (Saccharomyces cerevisiae [1])	GI50 (HT-29) [µM]	GI50 (SK-BR-3) [µM]	Fold change (Saccharomyces cerevisiae [2])	GI50 (MCF7) [µM]	Kd [3] [µM]	Kd [4] [µM]	EC50 (SK-BR-3; read-out: ED50 (the source's name)) [µM]
CCCCCCN(C(=O)CCCCCN1C(=O)NC(c2ccccc2)C(C(=O)OCc2ccccc2)=C1C)C(C(=O)NCCCC)c1ccc(OCC(=O)OC)c(C(=O)OC)c1 (configuration not stated)	-1.1	4.8	6.5	1.1	2.4	–	–	–
CCCCNC(=O)C(c1ccc(OCC(=O)OC)c(C(=O)OC)c1)N(CCOC)C(=O)CCCCCN1C(=O)NC(c2ccc(-c3ccccc3)cc2)C(C(=O)OCc2ccccc2)=C1C (configuration not stated)	-1.8	3.1	8.8	1.5	7.8	–	–	–
CCCCCCN(C(=O)CCCCCN1C(=O)NC(c2ccc(C3CCCCC3)cc2)C(C(=O)OCc2ccccc2)=C1C)C(C(=O)NCCCC)c1ccc(OCC(=O)OC)c(C(=O)OC)c1 (configuration not stated)	-1.6	–	42	2.2	–	–	–	–
CCCCCCN(C(=O)CCCCCN1C(=O)NC(c2ccc([N+](=O)[O-])cc2)C(C(=O)OCc2ccccc2)=C1C)C(C(=O)NCCCC)c1ccc(OCC(=O)OC)c(C(=O)OC)c1 (configuration not stated)	-1.1	–	6.9	1	–	–	–	–
CCCCNC(=O)C(c1ccc(OCC(=O)OC)c(C(=O)OC)c1)N(CCc1c[nH]c2ccccc12)C(=O)CCCCCN1C(=O)NC(c2ccc(-c3ccccc3)cc2)C(C(=O)OCc2ccccc2)=C1C (configuration not stated)	-1.3	–	> 50	10.3	–	–	–	–
CCCCNC(=O)C(c1ccc(OCC(=O)OC)c(C(=O)OC)c1)N(Cc1ccccn1)C(=O)CCCCCN1C(=O)NC(c2ccc(-c3ccccc3)cc2)C(C(=O)OCc2ccccc2)=C1C (configuration not stated)	-1.1	–	7.1	1	–	–	–	–
CC(C)(C)NC(=O)C(c1ccc(I)cc1)N(CCN1CCOCC1)C(=O)CCCNC(=O)c1ccccc1 (configuration not stated)	-2	> 50	> 50	1.1	> 50	–	–	–
CCCCNC(=O)C(c1ccc(-c2ccccc2)cc1)N(CCN1CCOCC1)C(=O)CCCCCN1C(=O)NC(c2ccc([N+](=O)[O-])cc2)C(C(=O)OCc2ccccc2)=C1C (configuration not stated)	-5	–	> 50	2.3	–	–	–	–
CC1=C(C(=O)OCc2ccccc2)C(c2ccc(C3CCCCC3)cc2)NC(=O)N1CCCCCC(=O)O (configuration not stated)	-2.4	–	> 50	1.1	–	–	–	–
CC1=C(C(=O)OCc2ccccc2)C(c2ccccc2-c2ccccc2)NC(=O)N1CCCCCC(=O)O (configuration not stated)	-5	–	> 50	1	–	–	–	–
CCCCCCN(C(=O)CCCCCN1C(=O)NC(c2ccc(Cl)cc2)C(C(=O)OCc2ccccc2)=C1C)C(C(=O)NCCCC)c1ccc(OCC(=O)OC)c(C(=O)OC)c1 (configuration not stated)	-5.1	–	16	1.3	–	–	–	–
COC(=O)CCCCCN1C(=O)NC(C2CC2)C(C(=O)OCc2ccccc2)=C1C (configuration not stated)	1	–	> 50	1.9	–	–	–	–
CCCCCCN(C(=O)CCCCCN1C(=O)NC(c2ccc(-c3ccccc3)cc2)C(C(=O)OCc2ccccc2)=C1C)C(C(=O)NCCCC)c1ccc(-c2ccccc2)cc1 (configuration not stated)	6	–	> 50	9.9	–	–	–	–
CCCCCCN(C(=O)CCCCCN1C(=O)NC(c2ccc(-c3ccccc3)cc2)C(C(=O)OCc2ccccc2)=C1C)C(C)C(=O)NCCCC (configuration not stated)	1	–	> 50	1.6	–	–	–	–
CCCCCCN(C(=O)CCCCCN1C(=O)NC(c2ccc(-c3ccccc3)cc2)C(C(=O)OCc2ccccc2)=C1C)C(C(=O)NCCCC)c1cccc(C(=O)OC)c1 (configuration not stated)	-2	–	> 50	3.7	–	–	–	–
CCCCCCN(C(=O)CCCCCN1C(=O)NC(c2ccc(C(C)(C)C)cc2)C(C(=O)OCc2ccccc2)=C1C)C(C(=O)NCCCC)c1ccc(OCC(=O)OC)c(C(=O)OC)c1 (configuration not stated)	-5.2	–	29	1.2	–	–	–	–
CCCCCCN(C(=O)CCCCCN1C(=O)NC(c2ccc(-c3ccccc3)cc2)C(C(=O)OCc2ccccc2)=C1C)C(C(=O)NCCCC)c1ccc(OCC(=O)O)c(C(=O)O)c1 (configuration not stated)	-2.2	–	> 50	1.1	–	–	–	–
CCCCCCN(C(=O)CCCCCN1C(=O)NC(c2ccc(-c3ccccc3)cc2)C(C(=O)OCc2ccccc2)=C1C)C(C(=O)NCCCC)C1CCCCC1 (configuration not stated)	1.1	–	> 50	3.2	–	–	–	–
CCCCCCN(C(=O)CCCCCN1C(=O)NC(c2ccccc2-c2ccccc2)C(C(=O)OCc2ccccc2)=C1C)C(C(=O)NCCCC)c1ccc(OCC(=O)OC)c(C(=O)OC)c1 (configuration not stated)	-4	–	17	-1.1	–	–	–	–
CCCCCCN(C(=O)CCCCCN1C(=O)NC(c2ccc(-c3ccccc3)cc2)C(C(=O)OCc2ccccc2)=C1C)C(C(=O)NCCCC)c1ccccn1 (configuration not stated)	5.5	–	> 50	4.2	–	–	–	–
CC1=C(C(=O)OCc2ccccc2)C(C2CC2)NC(=O)N1CCCCCC(=O)O (configuration not stated)	1	–	> 50	1.1	–	–	–	–
CCCCCCN(C(=O)CCCCCN1C(=O)NC(c2ccc(-c3ccccc3)cc2)C(C(=O)OCc2ccccc2)=C1C)C(C(=O)NCCCC)c1ccc(O)cc1 (configuration not stated)	9.2	–	> 50	11.8	–	–	–	–
N=C(N)NCCCCCCC(=O)NC(O)C(=O)NCCCCNCCCN (configuration not stated) [GUSPERIMUS]	–	–	–	–	–	4	4	–
CCCCCCN(C(=O)CCCCCN1C(=O)NC(c2ccc(-c3ccccc3)cc2)C(C(=O)OCc2ccccc2)=C1C)C(C(=O)NCCCC)c1ccc(OCC(=O)OC)c(C(=O)OC)c1 (configuration not stated)	-2	> 50	27	1.7	14.7	–	–	8
CC1=C(C(=O)OCc2ccccc2)C(c2ccc(Cl)cc2)NC(=O)N1CCCCCC(=O)O (configuration not stated)	-1.6	–	> 50	1.3	–	–	–	–
CCCCCCN(C(=O)CCCCCN1C(=O)NC(C2CC2)C(C(=O)OCc2ccccc2)=C1C)C(C(=O)NCCCC)c1ccc(OCC(=O)OC)c(C(=O)OC)c1 (configuration not stated)	-2.6	5.3	6.2	1.2	6.3	–	–	–
CCCCNC(=O)C(c1ccc(OCC(=O)OC)c(C(=O)OC)c1)N(Cc1ccccc1)C(=O)CCCCCN1C(=O)NC(c2ccc(-c3ccccc3)cc2)C(C(=O)OCc2ccccc2)=C1C (configuration not stated)	-1.9	–	14	1.5	–	–	–	–
CCCCCCN(C(=O)CCCCCN1C(=O)NC(c2ccc(-c3ccccc3)cc2)C(C(=O)OCc2ccccc2)=C1C)C(C(=O)NCCCC)c1ccc(OCC(=O)OC)cc1 (configuration not stated)	1.2	–	48	1.1	–	–	–	–
CCCCCCN(C(=O)CCCCCN1C(=O)NC(C2CCCCC2)C(C(=O)OCc2ccccc2)=C1C)C(C(=O)NCCCC)c1ccc(OCC(=O)OC)c(C(=O)OC)c1 (configuration not stated)	-2.1	–	6.3	1.2	–	–	–	–
